Source: PubChem BioAssay (Broad Institute)
S100A4 MyoIIA = inhibitors of human S100A4 binding to myosin IIA peptide | P26447 | AID 652163 | hit rate 0.14% among 360,000 | S100A4/TAMRA-MyoIIA peptide fluorescence polarization | inhibition, % at 10.7 µM;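 active means mean inhibition of at least 70% across replicates, with every replicate also reaching that level; inconclusive means mean inhibition reaches 70% but some replicates fall short; inactive means mean inhibition below 70%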
Target sequence (P26447 whole entry, looked up): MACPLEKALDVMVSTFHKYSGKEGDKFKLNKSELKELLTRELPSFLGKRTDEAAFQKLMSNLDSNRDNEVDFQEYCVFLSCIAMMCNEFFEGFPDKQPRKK
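Test system: S100A4 monomer protein. Medium: HEPES buffer with Ca2+, pH 7.2. Reagent: fluorescent myosin IIA peptide, 5 nM. Compound dosing: single-point compound testing. Timing: 5 min between mix addition and reading. Benchmarks: DMSO neutral and TFP positive wells.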
PGC1a acetyl inh = PGC1a acetylation modulation, inhibitor mode. inhibition, % at 15.6 µM. hit rate 0.17% among 350,000. U2OS PGC1a acetylation, AlphaScreen anti-acetyl-lysine; with virally co-expressed GCN5 acetyltransferase;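 active means every replicate shows inhibition of at least 40%; inconclusive means mean inhibition at least 40% but some replicate below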
SIRT5 block = sirtuin-5 (human) deacylase inhibition; Q9NXA8; Purified SirT5, succinyl-peptide AMC, trypsin-coupled fluorescence; inhibition, % at 15 µM; hit rate 1.1% among 330,000; in the data active means inhibition above about 15%; inconclusive means no clear call, values can overlap the other calls
Target sequence (Q9NXA8 whole entry, looked up): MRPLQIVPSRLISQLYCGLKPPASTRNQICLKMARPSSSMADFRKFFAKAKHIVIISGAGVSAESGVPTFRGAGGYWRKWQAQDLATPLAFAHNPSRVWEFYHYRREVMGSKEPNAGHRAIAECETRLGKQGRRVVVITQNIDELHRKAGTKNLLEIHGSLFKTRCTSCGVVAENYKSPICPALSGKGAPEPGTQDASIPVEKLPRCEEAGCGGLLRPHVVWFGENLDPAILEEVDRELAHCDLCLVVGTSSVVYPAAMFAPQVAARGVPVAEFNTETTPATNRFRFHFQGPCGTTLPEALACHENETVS
DENV2 CPE = inhibitors of DENV2 cytopathic effect; DENV2-infected cells, cytopathic effect rescue, plate reader; CPE inhibition, % at 9.99 µM; hit rate 1.7% among 350,000; AID 651640; in the data active means CPE inhibition above about 20%, passing the limit was not always enough; inconclusive means no clear call, values can overlap the other calls; tested in BHK-21 cells
Statin myotox sup = suppressors of simvastatin-induced myotoxicity in C2C12 myotubes; ATP luminescence, 48 h; scaled: DMSO 0, geranylgeraniol control 100; hit rate 0.78% among 330,000; rescue of ATP level, % at 7.49 µM;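 active means mean ATP rescue above about 67%, or every replicate alone reaching that limit, limit read from the data, passing the limit was not always enough; inconclusive means no clear call, values can overlap the other calls; inactive means mean under the limit and some replicate under it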;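 further: myotubes were challenged with 10 µM simvastatin during compound exposure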
Numbers stand for hits; - = inactive; ? = inconclusive; . = not tested or not shown; ! = a repeat was not active. An excerpt weighted towards active compounds, which were near 2.9% of everything screened.

SMILES	S100A4 MyoIIA	PGC1a acetyl inh	SIRT5 block	DENV2 CPE	Statin myotox sup
COC(=O)[C@H]1[C@H](CO)[C@H]2Cn3c(ccc(-c4ccc(F)cc4)c3=O)[C@@H]1N2Cc1cccnc1	-	.	-	-	-
COC(=O)C[C@@H]1CC[C@H]2NC[C@H](O)COC[C@@H]2O1	-	-	-	-	-
COc1ccc(NC(=S)N2Cc3ccccc3-n3nncc3C2)c(OC)c1	-	-	-	25.2	-
O=C1NC(=O)N(c2cccc(Cl)c2)C(=O)/C1=C\c1ccc(Sc2nc3ccccc3[nH]2)o1	-	.	-	-	.
COc1ccc(OC(=O)N(C)C[C@@H]2OCc3ccccc3-c3c(n(C)c4ccccc34)C(=O)N([C@@H](C)CO)C[C@H]2C)cc1	-	-	-	-	.
C[C@]12CCC3[C@@H](CC[C@H]4C[C@@H](O)CC[C@]34C)C1CCC2=O (stereo not given in full)	-	-	-	-	-
COc1ccc(OC(=O)N(C)C[C@H]2OCc3cnnn3CCCC(=O)N([C@@H](C)CO)C[C@H]2C)cc1	-	-	15.3!	-	-
CCC1(CC)C(=N)N(C)C(=O)NC1=O	-	-	-	.	.
CN(C)[C@@H]1C(=O)C(C(N)=O)=C(O)[C@@]2(O)C(=O)C3=C(O)c4c(O)cccc4[C@@](C)(O)C3C[C@@H]12 (stereo not given in full)	-	-	20	-	-
COc1cccc(-c2ccc3n(c2=O)C[C@H]2[C@H](CO)[C@@H](C(=O)O)[C@@H]3N2Cc2ccccc2F)c1	.	.	.	.	-
COc1ccc(Cn2c(N)c(C(=O)NCc3ccco3)c3nc4ccccc4nc32)cc1	.	-	.	.	74
COC(=O)[C@H]1[C@H](CO)[C@H]2Cn3c(ccc(-c4ccccc4F)c3=O)[C@@H]1N2C(C)=O	-	.	-	?	-
COC(=O)C1=C(c2ccc(F)cc2OCc2ccccc2)C[C@@H]2CC[C@H]1N2C(=O)NCc1ccc(N(C)C)cc1	-	.	.	-	-
CCC(=O)N1[C@@H]2c3ccc(-c4cccc(F)c4)c(=O)n3C[C@H]1[C@H](CO)[C@H]2C(=O)OC	-	.	-	-	-
OC1CN2CCCC(O)C2C1O (stereo not given)	-	.	-	54.6	.
CC(=O)OC[C@]12CCC(C)=C[C@H]1O[C@@H]1[C@H](O)[C@@H](OC(C)=O)[C@@]2(C)[C@]12CO2	-	86	-	-	-
O=C(Cc1cccnc1)N1CCCCN2[C@@H](CO)[C@@H](c3ccc(C#CC4(O)CCCC4)cc3)[C@@H]2C1	98	-	-	40	-
COC(=O)C1=C(c2ccc(OC(F)(F)F)cc2)C[C@@H]2CC[C@H]1N2C(=O)NCCOc1ccc(OC)cc1	-	-	.	26.0	128.2
Nc1ccccc1C(=O)OCCc1ccccc1	-	-	.	78	-
C/C=C1\NC(=O)[C@H](C)NC(=O)[C@@H](NC(=O)[C@H](Cc2ccc(O)cc2)NC(=O)[C@@H](NC(=O)/C(C)=C/C)C(C)C)[C@@H](C)OC(=O)[C@H](CCCc2ccc(O)cc2)NC(=O)[C@@H](CCC(=O)O)NC1=O	-	-	22	-	-
CC(=O)c1c(C)n(C2CCCCC2)c2ccc(O)cc12	-	55.3	-	-	.
O=C(Cc1ccccn1)N1CCCCN2[C@H](CO)[C@H](c3ccc(C#Cc4ccccc4)cc3)[C@@H]2C1	-	-	-	-	.
Cc1ccc(/C=C2\C(=O)NC(=O)N(CC3CCCO3)C2=O)s1 (stereo not given)	-	-	-	29.9	.
COc1ccc(SCC2CN(C)CCC2c2ccc(F)cc2)cc1 (stereo not given)	-	.	-	25.0	.
CC(O)C1C=CC=CC(=O)OC2CC3OC4C5OC5(C)CCC4(COC(=O)C4OC4(C)C(O)CO1)C2(C)C31CO1 (stereo not given)	-	.	-	-	.
SMILES	S100A4 MyoIIA	PGC1a acetyl inh	SIRT5 block	DENV2 CPE	Statin myotox sup
O=C(O)[C@@H]1[C@@H](CO)[C@@H]2Cn3c(ccc(C4=CCCCC4)c3=O)[C@H]1N2CCc1ccccc1	.	.	.	.	-
CCC(=O)N1[C@@H]2Cn3c(ccc(-c4cccc(F)c4)c3=O)[C@H]1[C@@H](C(=O)OC)[C@@H]2CO	-	.	-	?	-
CC1=CC2OC3CC4OC(=O)C=CC=CC(C(C)O)OCC(O)C(C)CC(=O)OCC2(CC1O)C4(C)C31CO1 (stereo not given)	-	80.9	-	-	.
CC(=O)N1[C@@H]2c3ccc(-c4cccc(C(=O)N(C)C)c4)c(=O)n3C[C@H]1[C@H](CO)[C@H]2C(=O)O	-	-	-	-	.
COC(=O)C1=C(c2ccccc2OCc2ccccc2)C[C@@H]2CC[C@H]1N2C(=O)NCc1ccc(Cl)cc1	-	-	.	58	-
O=C(CCC(=O)N1C[C@H]2C[C@@H](C1)c1cccc(=O)n1C2)NCc1ccc(F)cc1	-	-	.	81.0	-
CSC(=Nc1ccccc1)c1c(O)n(C)c(=O)n(C)c1=O	-	-	19	.	-
C[C@@H]1CN([C@H](C)CO)C(=O)CCCn2nncc2CO[C@H]1CN(C)C(=O)Oc1ccc2ccccc2c1	-	-	-	56.4!	-
C[C@@H]1C[C@@H]([C@H](O)CC2CC(=O)NC(=O)C2)C(=O)[C@@H](C)C1	-	72.7	.	-	172.9
